≈ marks a conversion by molar mass, not a printed value.

The nature of data set [1]: Solubility of the compound in phosphate buffer saline. Format: physicochemical.
Data set [2] in a line: Volume of distribution at steady state in rat at 0.5 mg/kg, iv. Format: ADME, organism-based. Further details: dose 0.5 mg/kg, route intravenous. The note with it: in vivo, read-out: Vdss. In outline: (§1)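 Rat PK: intravenous 0.5 mg/kg in 100% DMSO; oral 2.0 mg/kg in 0.5% methylcellulose/1% Tween 80/98.5% water. Plasma profiles give MRT, Vdss and CL from the iv arm and F from the oral arm.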

A short description of data set [3]: Oral bioavailability in rat at 2 mg/kg. It counts as ADME, organism-based. Particulars: in vivo. Summed up:
as §1

The nature of data set [4]: Mean residence time in rat at 0.5 mg/kg, iv. It counts as ADME, organism-based. Further details: dose 0.5 mg/kg, route intravenous. Particulars: in vivo. In outline: as §1
Data set [5] is described as follows: Mean residence time in rat at 2 mg/kg, iv. Format: ADME, organism-based. Particulars: in vivo. Further details: dose 2 mg/kg, route intravenous. Summed up: (§2)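 Rats dosed intravenously at 2.0 mg/kg in DMSO, or orally at 5.0 mg/kg in 2% HPMC, 1% Tween 80, pH 2.2 with HCl. Plasma levels of parent and of the 4/5 conversion products were followed over time. iv parameters and oral bioavailability were taken from these profiles.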

Data set [6] is described as follows: Oral bioavailability in rat at 5 mg/kg, po. Format: ADME, organism-based. Particulars: in vivo. In outline:
as §2

The nature of data set [7]: Volume of distribution at steady state in rat at 2 mg/kg, iv. It counts as ADME, organism-based. Further details: dose 2 mg/kg, route intravenous. The note with it: in vivo, read-out: Vdss. In outline:
as §2

In general, solubility refers to the dissolved amount per volume that the medium holds. For orientation: bioavailability means dose-corrected exposure relative to a reference, in per cent. Low values mean little systemic uptake, high ones much systemic uptake. One may read the MRT as a mean duration of stay, worked out from the concentration-time curve. `O=C(O)CN1C2=C([C@H](c3ccc(Br)cc3)n3ncnc31)[C@@H](c1ccc(Br)cc1)Oc1ccccc12` gave a solubility in data set [1] of 132 µg/mL (≈ 222 µM). Moreover, in data set [2], the Vd turned out to be 2.6 L/kg. This molecule showed a bioavailability in data set [3] of 14%. This molecule also had a mean residence time MRT in data set [4] of 0.46 h.

Regarding `CN1C2=C([C@H](c3ccc(Br)cc3)n3ncnc31)[C@@H](c1ccc(Br)cc1)Oc1ccccc12`, in data set [1], the solubility was less than 1 µg/mL. This molecule also came in with an MRT in data set [5] of 2.4 h. In addition, the bioavailability in data set [6] is 23%. The Vd in data set [7] turned out to be 9.9 L/kg.

`O=C(O)CCCCN1C2=C([C@H](c3ccc(Br)cc3)n3ncnc31)[C@@H](c1ccc(Br)cc1)Oc1ccccc12`: the solubility in data set [1] worked out at 6.1 µg/mL (≈ 9.59 µM). The Vd in data set [2] came out at 1.7 L/kg. Besides, in data set [3], the bioavailability was 54%. This molecule gave a mean residence time (MRT) in data set [4] of 4.1 h.

(Values after ChEMBL document CHEMBL1770142, “Improvement of the synthesis and pharmacokinetic properties of chromenotriazolopyrimidine MDM2-p53 protein-protein inhibitors” (Bioorg Med Chem Lett, 2011).)
